Paper PMC7918756 (The Journal of Experimental Medicine, 2021)
Blank lines part the entries; values can stand above or below the compound they belong to.

Columns and labels:
[1] = biological target: cynomolgus (cyno) monkey TRPA1 (Macaca fascicularis, UniProt A0A2K5VSJ1); assay: CHO cell line FLIPR Ca2+ assay, CA-evoked; format: cell-based
mouse TRPA1 = mouse TRPA1 (Mus musculus, UniProt Q8BLA8); assay: CHO cell line FLIPR Ca2+ assay, CA-evoked; format: cell-based
Procedure, shortened: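 Mouse TRPA1-expressing CHO cells, fluorescent Ca2+ dye loaded, were exposed 10 min to a test compound concentration series and then challenged with cinnamaldehyde. Peak fluorescence responses were used to derive concentration-dependent inhibition.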

guinea pig TRPA1 = guinea pig TRPA1 (Cavia porcellus, UniProt H0VJD1); assay: CHO cell line FLIPR Ca2+ assay, CA-evoked; format: cell-based
Chain of guinea pig TRPA1 (H0VJD1 1-991): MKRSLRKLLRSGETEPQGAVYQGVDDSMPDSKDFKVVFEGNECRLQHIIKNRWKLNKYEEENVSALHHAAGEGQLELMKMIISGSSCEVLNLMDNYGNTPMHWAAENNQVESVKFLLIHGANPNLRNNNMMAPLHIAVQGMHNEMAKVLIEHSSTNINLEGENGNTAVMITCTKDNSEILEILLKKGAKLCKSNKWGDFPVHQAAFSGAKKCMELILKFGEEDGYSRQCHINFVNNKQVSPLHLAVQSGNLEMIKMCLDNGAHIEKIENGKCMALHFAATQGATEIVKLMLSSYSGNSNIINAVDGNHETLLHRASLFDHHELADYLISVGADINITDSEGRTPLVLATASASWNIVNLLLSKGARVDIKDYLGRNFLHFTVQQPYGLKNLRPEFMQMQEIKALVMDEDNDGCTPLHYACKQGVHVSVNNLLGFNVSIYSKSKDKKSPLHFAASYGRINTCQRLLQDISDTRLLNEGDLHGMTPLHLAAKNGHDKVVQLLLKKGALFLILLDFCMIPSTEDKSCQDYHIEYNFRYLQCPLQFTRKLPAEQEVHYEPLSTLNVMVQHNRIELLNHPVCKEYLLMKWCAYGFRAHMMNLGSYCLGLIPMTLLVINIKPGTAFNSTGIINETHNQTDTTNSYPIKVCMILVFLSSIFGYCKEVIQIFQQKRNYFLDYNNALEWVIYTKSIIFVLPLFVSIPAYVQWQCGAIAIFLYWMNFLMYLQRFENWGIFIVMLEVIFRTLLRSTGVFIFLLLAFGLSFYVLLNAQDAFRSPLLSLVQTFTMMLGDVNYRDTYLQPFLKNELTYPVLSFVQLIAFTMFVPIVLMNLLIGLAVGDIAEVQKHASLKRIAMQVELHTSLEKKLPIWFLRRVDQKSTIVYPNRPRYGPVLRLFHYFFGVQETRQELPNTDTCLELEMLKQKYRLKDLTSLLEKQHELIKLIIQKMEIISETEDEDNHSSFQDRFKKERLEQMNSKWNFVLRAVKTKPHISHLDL

dog TRPA1 = dog TRPA1 (Canis lupus familiaris, UniProt A0A8I3Q1Q7); assay: CHO cell line FLIPR Ca2+ assay, CA-evoked; format: cell-based
human TRPV1 = human TRPV1 (Homo sapiens, UniProt Q8NER1); assay: Ca2+ responses evoked by 30 nM capsaicin; format: cell-based
human TRPM8 = human TRPM8 (Homo sapiens, UniProt Q7Z2W7); assay: Ca2+ responses evoked by 50 μM menthol; format: cell-based
Chain of human TRPM8 (Q7Z2W7 whole entry): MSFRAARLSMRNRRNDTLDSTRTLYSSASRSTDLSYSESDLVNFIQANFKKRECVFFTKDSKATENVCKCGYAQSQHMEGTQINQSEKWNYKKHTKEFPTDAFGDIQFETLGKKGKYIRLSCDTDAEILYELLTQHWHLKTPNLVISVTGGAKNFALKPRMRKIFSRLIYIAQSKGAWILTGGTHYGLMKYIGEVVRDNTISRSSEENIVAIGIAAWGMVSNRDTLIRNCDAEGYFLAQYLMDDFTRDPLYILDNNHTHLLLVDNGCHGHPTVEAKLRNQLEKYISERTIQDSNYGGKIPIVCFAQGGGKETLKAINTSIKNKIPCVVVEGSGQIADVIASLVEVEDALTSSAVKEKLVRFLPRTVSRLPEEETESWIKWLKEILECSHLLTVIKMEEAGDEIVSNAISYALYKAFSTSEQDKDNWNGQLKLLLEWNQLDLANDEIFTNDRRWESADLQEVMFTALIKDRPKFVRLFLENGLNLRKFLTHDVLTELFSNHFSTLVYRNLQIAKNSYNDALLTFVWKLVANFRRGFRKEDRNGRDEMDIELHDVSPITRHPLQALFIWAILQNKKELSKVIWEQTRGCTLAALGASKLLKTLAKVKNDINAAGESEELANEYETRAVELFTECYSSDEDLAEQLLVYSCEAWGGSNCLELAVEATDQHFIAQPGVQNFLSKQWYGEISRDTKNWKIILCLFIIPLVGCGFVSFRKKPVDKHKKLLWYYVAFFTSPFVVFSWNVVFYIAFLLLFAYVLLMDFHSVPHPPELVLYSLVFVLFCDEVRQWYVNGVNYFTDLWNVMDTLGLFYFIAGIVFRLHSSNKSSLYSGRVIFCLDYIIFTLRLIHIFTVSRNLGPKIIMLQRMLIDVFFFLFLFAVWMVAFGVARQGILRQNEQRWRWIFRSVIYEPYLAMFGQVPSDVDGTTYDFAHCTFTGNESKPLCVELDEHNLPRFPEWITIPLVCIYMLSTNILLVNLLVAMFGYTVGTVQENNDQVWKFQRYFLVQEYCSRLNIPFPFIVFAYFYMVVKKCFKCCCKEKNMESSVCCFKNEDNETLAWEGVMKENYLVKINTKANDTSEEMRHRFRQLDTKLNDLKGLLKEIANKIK

human TRPC6 = biological target: T1, human TRPC6 (Homo sapiens, UniProt Q9Y210); assay: membrane potential assay using 75 μM carbochol; format: cell-based
T1 sequence (Q9Y210 1-931): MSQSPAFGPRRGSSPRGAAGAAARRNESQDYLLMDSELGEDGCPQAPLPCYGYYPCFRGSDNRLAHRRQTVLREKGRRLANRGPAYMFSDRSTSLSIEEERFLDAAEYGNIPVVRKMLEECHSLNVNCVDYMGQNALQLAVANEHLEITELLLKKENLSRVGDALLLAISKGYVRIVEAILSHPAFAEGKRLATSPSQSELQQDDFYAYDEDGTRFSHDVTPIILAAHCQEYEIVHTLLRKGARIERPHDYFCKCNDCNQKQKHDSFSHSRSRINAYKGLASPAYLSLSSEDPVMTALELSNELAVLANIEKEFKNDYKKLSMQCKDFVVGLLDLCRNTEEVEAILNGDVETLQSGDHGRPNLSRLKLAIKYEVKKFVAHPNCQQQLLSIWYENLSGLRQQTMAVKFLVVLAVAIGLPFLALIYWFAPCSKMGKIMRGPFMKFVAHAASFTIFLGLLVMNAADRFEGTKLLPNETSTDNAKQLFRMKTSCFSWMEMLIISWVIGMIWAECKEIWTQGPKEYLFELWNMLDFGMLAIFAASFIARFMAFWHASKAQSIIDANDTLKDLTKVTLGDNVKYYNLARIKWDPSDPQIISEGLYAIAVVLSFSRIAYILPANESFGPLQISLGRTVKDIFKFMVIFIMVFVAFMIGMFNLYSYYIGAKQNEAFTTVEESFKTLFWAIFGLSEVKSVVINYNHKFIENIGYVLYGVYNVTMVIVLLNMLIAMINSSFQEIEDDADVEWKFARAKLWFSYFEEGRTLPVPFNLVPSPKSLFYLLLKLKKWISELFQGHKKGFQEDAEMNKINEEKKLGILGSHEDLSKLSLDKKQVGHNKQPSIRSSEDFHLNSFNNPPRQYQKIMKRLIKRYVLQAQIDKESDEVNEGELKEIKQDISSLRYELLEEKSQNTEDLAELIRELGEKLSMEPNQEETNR

[2] = tested on: HASMCs (human primary bronchial smooth muscle cells); assay: impedance-based HASMC contraction assay; format: cell-based
HASMCs = assay: calcium imaging, AITC-induced calcium flux in primary cells; format: cell-based, human; settings: HASMCs treated with TRPA1 agonist AITC
Procedure, shortened: (§1)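 Cells were imaged 15–24 h after plating, with fluorescence sampled at 0.5 Hz. TRPA1 activity was evoked by perfusing saline containing 50 µM AITC.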

HLFs = assay: as above; format: cell-based, human; settings: HLFs treated with TRPA1 agonist AITC
Procedure, shortened: as §1

MDCK permeability = format: in vitro ADME, canine; settings: dog
Procedure, shortened: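 MDCK cells were seeded at 2.5 × 10^5 cells/ml and grown 4 d at 37°C, 5% CO2. Medium was DMEM/Earle's balanced salt solution with 10% FBS, renewed on day 2 and the day before the assay.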

[3] = tested on: cross-species hepatocytes; assay: hepatocyte metabolic stability, cross-species summary; format: in vitro ADME
Procedure, shortened: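 Test compound at 1 µM was incubated with pooled cryopreserved hepatocytes from female CD-1 mouse, male Sprague-Dawley rat, male beagle dog, male cynomolgus monkey and mixed-gender human.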

[4] = IV/PO PK, summary across preclinical species; format: in vivo
rats [5] = assay: AITC-induced vascular leakage; format: in vivo, rat; settings: rats, 1, 3 and 10 mg/kg, 3 h before topical AITC
Procedure, shortened: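 Rats dosed 3 h beforehand were given 2% Evans blue i.v. (saline, 2.5 ml/kg) under isoflurane. Then 25 µl 20% AITC went on one ear and mineral oil on the other. Ear thickness was measured. At 20 min after AITC, dye was extracted in formamide (24 h, 65°C) and read at 620 nm.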

rats [6] = assay: OVA challenge model of asthma in rats; format: in vivo, rat; settings: oral
Procedure, shortened: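 Sensitised Brown Norway rats were challenged from day 28 with aerosolised 2% OVA in PBS, 30 min daily for 4 consecutive days. Vehicle or test compound was gavaged 3 h before each challenge; dexamethasone 5 mg/kg orally was the positive control. BALF was collected 24 h after the final treatment, eight rats per group.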

guinea pigs [7] = assay: OVA challenge model of asthma in guinea pigs; format: in vivo, guinea pig; settings: single oral administration of 70 mg/kg
Procedure, shortened: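 Hartley guinea pigs were immunised i.p. on days 0 and 7 with 100 mg OVA plus 80 mg alum in PBS. On day 28 they were challenged with nebulised 0.1% OVA in PBS for 30 min. Vehicle or test compound was given by gavage 3 h before challenge. Animals were euthanised 24 h later, with aortic blood taken for PK.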

rats [8] = assay: AITC-induced dermal blood flow; format: in vivo, rat; settings: oral 3 or 10 mg/kg, 3 h before AITC skin challenge
Procedure, shortened: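 Rats dosed orally 3 h before imaging with 0, 3.0 or 10.0 mg/kg test compound in 85% MCT / 15% DMSO. Topical AITC skin challenge. Dermal blood flow recorded by laser speckle contrast imaging. Traces normalised to fold-change by subtracting and dividing by the mean baseline DBF before AITC. DBF rise-time and maximal level assessed.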

guinea pigs [9] = assay: AITC-induced dermal blood flow; format: in vivo, guinea pig; settings: oral 5, 15 or 45 mg/kg, 3.5 h before AITC skin challenge
Procedure, shortened: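 Female Hartley guinea pigs, 5 wk old, were dosed orally with 0, 5, 15 or 45 mg/kg test compound in 85% MCT/15% DMSO, 3.5 h before topical AITC. Dermal blood flow was imaged by laser speckle contrast imaging. Traces were normalised to fold-change against the mean pre-AITC baseline.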

rats [10] = assay: AITC-induced nocifensive behavior in rats; format: in vivo, rat
Procedure, shortened: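 Rats pretreated with test compound at the indicated doses, then given intraplantar AITC. Nocifensive behaviour scored as flinching plus hind paw–directed licking and biting. Data reported as mean ± SEM.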

[11] = Phase 1 SAD study, plasma PK; format: in vivo, human; settings: healthy volunteers, dose increased from 75 mg to 600 mg
Procedure, shortened: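 Healthy volunteers in single-ascending-dose cohorts, randomised 6 test compound : 2 placebo, dosed fasted at 25, 75, 200 or 600 mg. Blood sampled before dose and at multiple time points after dose. Plasma concentrations measured by validated analytical methods.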

healthy volunteers [12] = assay: Phase 1 SAD study, safety and tolerability; format: in vivo, human; settings: single oral dose 25-600 mg
Procedure, shortened: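 Healthy volunteers received a single oral dose, fasted, randomised 6 active:2 placebo per cohort at 25, 75, 200 or 600 mg. Safety and tolerability was the primary outcome. Escalation targeted about two- to threefold exposure increases, decided after review of safety and PK data up to 72 h post-dose.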

healthy volunteers [13] = assay: Phase 1 SAD study, AITC skin challenge; format: in vivo, human
Procedure, shortened: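 Randomised, double-blind, single ascending oral dose study in fasted healthy volunteers: six active and two placebo per cohort, at 25, 75, 200 or 600 mg (tablets). AITC skin challenge was at 3 h (25 mg), 8 h (75 mg) or 6 h (200/600 mg) post-dose. DBF was recorded by LSCI from 2 min before to 21 min after AITC. Pain and itch were rated 0–10 at 2–20 min. DBF AUC0–10 min and maximal scores were compared with pooled placebo (Dunnett's); plasma concentrations were measured by validated bioanalysis.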

Chain of cynomolgus (cyno) monkey TRPA1 (A0A2K5VSJ1 26-1144): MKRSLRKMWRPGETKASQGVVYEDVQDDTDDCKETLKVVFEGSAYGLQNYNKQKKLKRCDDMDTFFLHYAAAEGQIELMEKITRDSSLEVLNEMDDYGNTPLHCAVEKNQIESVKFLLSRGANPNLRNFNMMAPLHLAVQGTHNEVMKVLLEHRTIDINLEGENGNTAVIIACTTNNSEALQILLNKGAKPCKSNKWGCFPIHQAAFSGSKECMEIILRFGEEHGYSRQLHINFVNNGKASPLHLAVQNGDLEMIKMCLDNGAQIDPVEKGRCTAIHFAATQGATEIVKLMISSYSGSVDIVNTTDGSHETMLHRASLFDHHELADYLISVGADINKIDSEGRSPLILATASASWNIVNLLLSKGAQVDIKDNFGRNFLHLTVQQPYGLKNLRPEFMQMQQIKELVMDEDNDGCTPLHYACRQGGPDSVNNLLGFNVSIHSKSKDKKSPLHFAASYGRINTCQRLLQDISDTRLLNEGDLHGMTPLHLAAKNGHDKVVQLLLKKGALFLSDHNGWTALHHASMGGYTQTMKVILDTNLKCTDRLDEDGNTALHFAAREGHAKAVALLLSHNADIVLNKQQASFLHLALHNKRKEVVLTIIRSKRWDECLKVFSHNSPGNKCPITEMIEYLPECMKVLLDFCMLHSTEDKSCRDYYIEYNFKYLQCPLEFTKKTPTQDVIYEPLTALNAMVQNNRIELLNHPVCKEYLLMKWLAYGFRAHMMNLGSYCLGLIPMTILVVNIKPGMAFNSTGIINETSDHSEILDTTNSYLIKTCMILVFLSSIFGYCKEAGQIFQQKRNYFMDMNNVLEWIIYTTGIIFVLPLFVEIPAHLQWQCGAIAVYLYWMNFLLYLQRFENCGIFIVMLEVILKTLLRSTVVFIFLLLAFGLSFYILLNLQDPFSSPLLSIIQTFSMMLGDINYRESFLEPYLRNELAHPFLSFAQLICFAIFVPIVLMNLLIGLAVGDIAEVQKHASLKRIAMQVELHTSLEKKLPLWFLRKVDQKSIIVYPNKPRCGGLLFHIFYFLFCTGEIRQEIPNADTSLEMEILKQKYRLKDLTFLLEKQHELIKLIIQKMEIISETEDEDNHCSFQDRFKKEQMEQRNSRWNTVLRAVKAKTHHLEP
Chain of mouse TRPA1 (Q8BLA8 whole entry): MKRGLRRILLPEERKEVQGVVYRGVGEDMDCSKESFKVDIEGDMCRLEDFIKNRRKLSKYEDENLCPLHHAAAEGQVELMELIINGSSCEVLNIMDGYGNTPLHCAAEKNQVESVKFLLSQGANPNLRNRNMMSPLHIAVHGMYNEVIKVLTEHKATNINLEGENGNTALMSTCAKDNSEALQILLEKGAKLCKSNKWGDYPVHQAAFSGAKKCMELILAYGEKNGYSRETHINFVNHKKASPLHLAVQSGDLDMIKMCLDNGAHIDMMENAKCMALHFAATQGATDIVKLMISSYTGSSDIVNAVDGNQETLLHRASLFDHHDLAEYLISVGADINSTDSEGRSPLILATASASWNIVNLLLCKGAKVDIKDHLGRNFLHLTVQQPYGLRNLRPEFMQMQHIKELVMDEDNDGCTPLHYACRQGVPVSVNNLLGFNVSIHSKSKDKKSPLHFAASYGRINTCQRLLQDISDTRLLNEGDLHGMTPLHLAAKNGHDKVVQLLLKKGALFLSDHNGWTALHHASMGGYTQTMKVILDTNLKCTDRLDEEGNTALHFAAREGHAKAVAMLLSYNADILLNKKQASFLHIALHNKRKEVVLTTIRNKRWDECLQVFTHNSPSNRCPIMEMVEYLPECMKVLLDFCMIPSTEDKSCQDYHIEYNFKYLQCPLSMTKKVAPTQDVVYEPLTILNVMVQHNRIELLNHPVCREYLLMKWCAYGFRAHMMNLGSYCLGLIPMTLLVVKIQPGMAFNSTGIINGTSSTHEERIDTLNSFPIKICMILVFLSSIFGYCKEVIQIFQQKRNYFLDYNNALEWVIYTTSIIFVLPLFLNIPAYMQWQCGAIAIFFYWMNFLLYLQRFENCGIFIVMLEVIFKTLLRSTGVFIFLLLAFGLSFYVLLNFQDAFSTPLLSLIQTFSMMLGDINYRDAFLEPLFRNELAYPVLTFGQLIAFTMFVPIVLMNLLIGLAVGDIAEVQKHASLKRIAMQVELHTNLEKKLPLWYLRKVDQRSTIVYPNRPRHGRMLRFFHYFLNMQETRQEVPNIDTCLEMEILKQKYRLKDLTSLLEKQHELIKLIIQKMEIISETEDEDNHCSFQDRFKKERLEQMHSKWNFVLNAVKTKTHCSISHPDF

- IC50 [1]: 3.6 nM
- IC50 (mouse TRPA1): 2.7 nM
- IC50 (guinea pig TRPA1): 11.1 nM
- IC50 (dog TRPA1): 102 nM
- IC50 (human TRPV1): > 10000 nM
- IC50 (human TRPM8): > 10000 nM
- IC50 (human TRPC6): > 10000 nM
- IC50 ([2]; Homo sapiens, HASMC, read-out: HASMC contraction IC50): 1.8 nM
- Papp A→B at 180 min, 10 µM (MDCK permeability): 18.9 ×10⁻⁶ cm/s
- metabolite stability in cross-species hepatocytes [3]: moderate to high
- clearances [4]: low to moderate
Compound: C[C@H]1[C@H](F)C[C@@H](C(=O)NCc2cc(-c3cnc(C(F)(F)F)nc3)ncc2C(F)(F)F)N1S(=O)(=O)c1ccc(F)cc1 [GDC-0334, (2S,4R,5S)-4-fluoro-1-(4-fluorophenylsulfonyl)-5-methyl-N-((5-(trifluoromethyl)-2-(2-(trifluoromethyl)pyrimidin-5-yl)pyridin-4-yl)methyl)pyrrolidine-2-carboxamide]
- effect on AITC-induced calcium flux (HASMCs): inhibited calcium flux
- effect on AITC-induced calcium flux (HLFs): inhibited calcium flux
- Evans blue perfusion (AITC-induced vascular leakage) (rats [5]): Dose-dependent reductions
- substance P (SP) in BALF after OVA challenge (rats [6]): significantly blunted an increase
- BALF infiltrates to the airways (guinea pigs [7]): significantly reduced BALF infiltrates
- AITC-induced DBF (rats [8]): Dose-dependent decreases in the DBF rise-times and maximal levels
- AITC-induced DBF (guinea pigs [9]): dose-dependent reduction
- AITC-induced nocifensive behavior (rats [10]; 3-mg/kg dose): suppression comparable to that of Trpa1^−/− rats
- AITC-induced nocifensive behavior (rats [10]; pretreatment, indicated doses): reduced AITC-induced nocifensive behavior in a dose-dependent manner
- exposures (Cmax, AUC0–24h, AUC0–72h) vs dose [11]: Approximately dose-proportional increases
- TEAEs thought to be related to treatment (healthy volunteers [12]): one case of mild headache
- serious TEAEs (healthy volunteers [12]): no serious treatment-emergent AEs
- tolerability (healthy volunteers [12]): well tolerated with only mild or moderate adverse events
- AITC-induced pain and itch (healthy volunteers [13]; healthy volunteers dosed with 600 mg): near-complete inhibition
- AITC-induced pain and itch (healthy volunteers [13]; healthy volunteers, 25-600 mg vs placebo, verbal rating 0–10): dose dependently reduced
- DBF response to the AITC skin challenge (healthy volunteers [13]; healthy volunteers, AITC challenge 3–8 h after oral dosing): strong PD effect
- free plasma concentration with near-complete inhibition of AITC-induced DBF (healthy volunteers [13]; healthy volunteers, free plasma): > 4.92 nM
- plasma concentration with near-complete inhibition of AITC-induced DBF (healthy volunteers [13]; healthy volunteers, total plasma): > 250 ng/mL

Compound: CCC(=N\O)/C(C)=C/c1ccc(F)cc1 [A-967079, reference compound]
- times less potent than GDC-0334 ([2]; HASMC contraction assay (Fig. 2 C)): ~500 times
